Tests used:
[1] = HPLC capacity factor (logK); format: ADME
[2] = Observed rate of hydrolysis (logKobs) (pH=4.0); format: ADME
How it was run: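 Hydrolysis followed by cyclic voltammetry at 20 °C in deaerated 0.1 M acetate buffers (pH 5.0–3.5) or 0.02 M NaH2PO4 (pH 3.5, 3.0), ionic strength 0.1 M (NaNO3). Decrease of the parent cathodic peak tracked over time. Pseudo-first-order kobs from linear regression of log concentration versus time.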

[3] = log 1/anion production.; format: functional
[4] = (§1) log 1/MIC for fungi in mmol/L; format: functional
L1210 [5] = experiment: log 1/ID75 for the in vitro clonogenic L1210 assay with ID75 in umol/L; format: functional, Mus musculus
Fungi = experiment: as §1; format: functional
[6] = (§2) DNA cross link ratio at pH=5.0 and 50 umol/L compound; format: functional
[7] = log 1/LD50 for LD50 (mmol/kg); format: ADME
B16 = experiment: log 1/D125 or the dose (mmol/kg) to give 125%T/C ratio (B16) in vivo; format: functional, Mus musculus
[8] = Electrochemically observed pKa (pKred) of aziridines; format: physicochemical; conditions: read-out: pKred
L1210 [9] = experiment: log 1/D125 for the dose (mmol/kg) to give 125%T/C ratio (L1210) in vivo; format: functional, Mus musculus
[10] = E1/2 for the half-wave potential at pH=7.0 in V57; format: ADME
Nucleic Acid = experiment: as §2; format: functional
[11] = log KGSH for the rate k of glutathione (GSH) consumption in 1/s; format: functional
[12] = Partition coefficient (logP); format: physicochemical; conditions: octanol/water
How it was run: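 Micro shake-flask: buffered aqueous compound solution (pH 6.50) shaken with an equal volume of water-saturated 1-octanol at room temperature, 3 × 120 s. Centrifuged 14000g, 15 min. Aqueous phase analysed by RP-HPLC against the unshaken solution (methanol 30, 50 or 70 wt%, 1.0 mL/min, UV 254 nm). Run in duplicate, or quadruplicate if needed.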

Row | SMILES | Log K [1] | Log Kobs [2] | Log 1/conc (mM min-1 L-1) [3] | Log 1/MIC (mM L-1) [4] | Log 1/ID75 (uM L-1) (L1210 [5]) | Log 1/MIC (mM L-1) (Fungi) | lnK [6] | Log 1/LD50 (mM kg-1) [7] | Log 1/D125 (mM kg-1) (B16) | pKa [8] | Log 1/D125 (L1210) (mM kg-1) (L1210 [9]) | E 1/2 [10] | DNA cross-link ratio (Nucleic Acid) | Log k GSH (s-1) [11] | logP [12]
1 | O=C1C(Br)=C(N2CC2)C(=O)C(Br)=C1N1CC1 | 0.474 | -4.7 | 2.87 | 1.54 | 0.35 | – | – | – | – | – | – | – | – | – | –
2 | CC1=C(N2CC2C)C(=O)C(Br)=C(N2CC2C)C1=O (centres undefined) | – | -3.85 | 2.5 | – | 2.66 | 1.01 | 0.03 | 1.59 | 1.71 | 9.2 | 1.79 | -0.194 | – | – | –
3 | CCC1=C(N2CC2)C(=O)C(Br)=C(N2CC2)C1=O | – | -4.3 | 2.42 | – | 2.82 | 1.57 | – | 1.39 | 2.6 | 8.8 | 1.41 | -0.21 | 0.15 | -3 | –
4 | CCOC(=O)NC1=C(N2CC2)C(=O)C(NC(=O)OCC)=C(N2CC2)C1=O [DIAZIQUONE] | -0.48 | -4.25 | 1.56 | – | -0.57 | -0.29 | – | 1.54 | 2.32 | 8.3 | 2.26 | -0.149 | 0.14 | -4.64 | 0.04
5 | CC1=C(N2CC2)C(=O)C(CCOC(N)=O)=C(N2CC2)C1=O | – | -4.05 | 1.02 | – | 1.82 | – | – | 1.99 | 3.49 | 8.9 | 2.86 | -0.213 | 0.27 | -4.92 | –
6 | O=C1C=C(N2CC2)C(=O)C=C1N1CC1 | – | -2.57 | 2.09 | – | 1.68 | 2.58 | – | 1.8 | 3.16 | 7.5 | 2.77 | -0.105 | 0.29 | -3.24 | 0.18
7 | COC(COC(N)=O)C1=C(N2CC2)C(=O)C(C)=C(N2CC2)C1=O (centres undefined) [CARBOQUONE] | -0.438 | -3.65 | 0.57 | – | 1.05 | -1.19 | – | 1.73 | 3.32 | 8.6 | 3.21 | -0.182 | 0.26 | -5.15 | -0.15
